Active and inactive are the calls of the source. The calls are words filed in the database; no cut-off is given here.
Tests used:
[1] = molecular target: Protein kinase C delta type (Homo sapiens, UniProt Q05655); experiment: Inhibition of PKCdelta by SPA
[2] = molecular target: T1, Protein kinase C epsilon type (Homo sapiens, UniProt Q02156); experiment: Inhibition of PKCepsilon by SPA
T1 sequence (Q02156 whole entry): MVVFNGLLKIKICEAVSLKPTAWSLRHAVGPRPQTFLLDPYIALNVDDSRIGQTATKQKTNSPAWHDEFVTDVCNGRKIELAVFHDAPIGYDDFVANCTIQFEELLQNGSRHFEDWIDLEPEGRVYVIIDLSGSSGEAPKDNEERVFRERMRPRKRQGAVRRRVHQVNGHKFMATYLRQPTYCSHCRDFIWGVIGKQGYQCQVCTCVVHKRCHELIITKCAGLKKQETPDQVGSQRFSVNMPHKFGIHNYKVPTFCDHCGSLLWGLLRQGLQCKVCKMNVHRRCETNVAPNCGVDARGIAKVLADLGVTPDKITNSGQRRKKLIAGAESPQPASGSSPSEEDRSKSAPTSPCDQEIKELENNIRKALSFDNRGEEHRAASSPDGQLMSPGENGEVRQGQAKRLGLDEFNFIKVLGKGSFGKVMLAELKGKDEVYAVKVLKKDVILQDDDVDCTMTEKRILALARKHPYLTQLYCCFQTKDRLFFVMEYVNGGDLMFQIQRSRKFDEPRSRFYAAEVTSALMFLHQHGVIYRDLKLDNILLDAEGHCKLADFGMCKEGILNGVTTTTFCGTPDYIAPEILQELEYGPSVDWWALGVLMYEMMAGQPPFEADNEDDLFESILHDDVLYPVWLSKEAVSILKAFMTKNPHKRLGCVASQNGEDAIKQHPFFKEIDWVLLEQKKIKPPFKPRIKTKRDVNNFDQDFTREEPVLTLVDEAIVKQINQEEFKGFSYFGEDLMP

[3] = molecular target: Protein kinase C eta type (Homo sapiens, UniProt P24723); experiment: Inhibition of PKCeta by SPA
[4] = molecular target: Protein kinase C theta type (Homo sapiens, UniProt Q04759); experiment: Inhibition of PKCtheta by SPA
[5] = Dissociation constant, pKa of the compound; format: physicochemical
Rattus norvegicus [6] = species on record: Rattus norvegicus; experiment: Immunosuppressive activity in rat localized graft-versus-host model; format: functional, organism-based
Rattus norvegicus [7] = species on record: Rattus norvegicus; experiment: Prolongation of allograft survival in rat heterotropic heart transplant model; format: functional, organism-based
Cynomolgus monkey = experiment: Prolongation of allograft survival in cynomolgus monkey renal allograft model; format: functional, organism-based; conditions: Macaca fascicularis
[8] = molecular target: Protein kinase C zeta type (Homo sapiens, UniProt Q05513); experiment: Inhibition of PKCzeta by SPA
[9] = AUC (0 to infinity) in OFA rat at 5 mg/kg, iv; format: ADME, organism-based; design: time infinity, dose 5 mg/kg, route intravenous; conditions: plasma
Method in brief: (§1)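 Rats dosed either 5 mg/kg iv in 75% saline (0.9%)-25% PEG400 or 20 mg/kg po in 75% water-25% PEG400. OFA or Lewis rats were used depending on the compound. Values are averages of three animals. AUC is extrapolated to infinity. Oral bioavailability (F) comes from the po and iv exposures.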

[10] = Elimination half life in OFA rat at 5 mg/kg, iv; format: ADME, organism-based; design: dose 5 mg/kg, route intravenous; conditions: in vivo, read-out: beta t1/2 (converted); method in brief: as §1
[11] = Clearance in OFA rat at 5 mg/kg, iv; format: ADME, organism-based; design: dose 5 mg/kg, route intravenous; conditions: in vivo; method in brief: as §1
[12] = Volume of distribution at steady state in OFA rat at 5 mg/kg, iv; format: ADME, organism-based; design: dose 5 mg/kg, route intravenous; conditions: in vivo, read-out: Vdss; method in brief: as §1
[13] = Tmax in OFA rat at 20 mg/kg, po; format: ADME, organism-based; design: dose 20 mg/kg, route oral; conditions: in vivo; method in brief: as §1
[14] = Cmax in OFA rat at 20 mg/kg, po; format: ADME, organism-based; design: dose 20 mg/kg, route oral; conditions: in vivo; method in brief: as §1
[15] = AUC (0 to infinity) in OFA rat at 20 mg/kg, po; format: ADME, organism-based; design: dose 20 mg/kg, route oral, time infinity; conditions: plasma; method in brief: as §1
[16] = Oral bioavailability in OFA rat at 20 mg/kg, po; format: ADME, organism-based; conditions: in vivo; method in brief: as §1
[17] = molecular target: Glycogen synthase kinase-3 beta (Homo sapiens, UniProt P49841); experiment: Inhibition of human recombinant GSK3-beta
[18] = molecular target: Tyrosine-protein kinase JAK3 (Homo sapiens, UniProt P52333); experiment: Inhibition of human recombinant JAK3
[19] = molecular target: Cyclin-dependent kinase 2/cyclin A (Homo sapiens, UniProt P24941); experiment: Inhibition of human recombinant CDK2/cyclin A; format: protein-complex assay
[20] = molecular target: Tyrosine-protein kinase ABL1 (Homo sapiens, UniProt P00519); experiment: Inhibition of human recombinant Abl
[21] = Inhibition of human recombinant PKA
[22] = molecular target: Vascular endothelial growth factor receptor 2 (Homo sapiens, UniProt P35968); experiment: Inhibition of human recombinant KDR
[23] = molecular target: Vascular endothelial growth factor receptor 3 (Homo sapiens, UniProt P35916); experiment: Inhibition of human recombinant Flt4
[24] = molecular target: Tyrosine-protein kinase Fyn (Homo sapiens, UniProt P06241); experiment: Inhibition of human recombinant Fyn
[25] = molecular target: Tyrosine-protein kinase JAK1 (Homo sapiens, UniProt P23458); experiment: Inhibition of human recombinant JAK1
Focal adhesion kinase 1 = Focal adhesion kinase 1 (Homo sapiens, UniProt Q05397); experiment: Inhibition of human recombinant FAK
[26] = molecular target: Tyrosine-protein kinase receptor UFO (Homo sapiens, UniProt P30530); experiment: Inhibition of human recombinant Axl
[27] = molecular target: ALK tyrosine kinase receptor (Homo sapiens, UniProt Q9UM73); experiment: Inhibition of human recombinant Alk
[28] = molecular target: RAC-alpha serine/threonine-protein kinase (Homo sapiens, UniProt P31749); experiment: Inhibition of human recombinant Akt1
[29] = molecular target: Tyrosine-protein kinase BTK (Homo sapiens, UniProt Q06187); experiment: Inhibition of human recombinant Btk
Ephrin type-B receptor 4 = Ephrin type-B receptor 4 (Homo sapiens, UniProt P54760); experiment: Inhibition of human recombinant EphB4
[30] = molecular target: Tyrosine-protein kinase HCK (Homo sapiens, UniProt P08631); experiment: Inhibition of human recombinant Hck
[31] = molecular target: Receptor tyrosine-protein kinase erbB-2 (Homo sapiens, UniProt P04626); experiment: Inhibition of human recombinant HER2
[32] = molecular target: Insulin-like growth factor 1 receptor (Homo sapiens, UniProt P08069); experiment: Inhibition of human recombinant IGF1R
[33] = molecular target: Tyrosine-protein kinase JAK2 (Homo sapiens, UniProt O60674); experiment: Inhibition of human recombinant JAK2
[34] = molecular target: Mitogen-activated protein kinase 8 (Homo sapiens, UniProt P45983); experiment: Inhibition of human recombinant JNK1
[35] = molecular target: Mitogen-activated protein kinase 9 (Homo sapiens, UniProt P45984); experiment: Inhibition of human recombinant JNK2
[36] = molecular target: Mitogen-activated protein kinase 10 (Homo sapiens, UniProt P53779); experiment: Inhibition of human recombinant JNK3
[37] = molecular target: Mast/stem cell growth factor receptor Kit (Homo sapiens, UniProt P10721); experiment: Inhibition of human recombinant Kit
[38] = molecular target: Tyrosine-protein kinase Lck (Homo sapiens, UniProt P06239); experiment: Inhibition of human recombinant Lck
[39] = molecular target: Mitogen-activated protein kinase 14 (Homo sapiens, UniProt Q16539); experiment: Inhibition of human recombinant p38alpha
[40] = molecular target: Hepatocyte growth factor receptor (Homo sapiens, UniProt P08581); experiment: Inhibition of human recombinant Met
[41] = molecular target: Serine/threonine-protein kinase PAK 2 (Homo sapiens, UniProt Q13177); experiment: Inhibition of human recombinant PAK2
[42] = molecular target: Phosphatidylinositol 4,5-bisphosphate 3-kinase catalytic subunit alpha isoform (Homo sapiens, UniProt P42336); experiment: Inhibition of human recombinant PI3Kalpha
[43] = molecular target: Phosphatidylinositol 4,5-bisphosphate 3-kinase catalytic subunit beta isoform (Homo sapiens, UniProt P42338); experiment: Inhibition of human recombinant PI3Kbeta
[44] = molecular target: Phosphatidylinositol 4,5-bisphosphate 3-kinase catalytic subunit gamma isoform (Homo sapiens, UniProt P48736); experiment: Inhibition of human recombinant PI3Kgamma
[45] = molecular target: Phosphatidylinositol 4,5-bisphosphate 3-kinase catalytic subunit delta isoform (Homo sapiens, UniProt O00329); experiment: Inhibition of human recombinant PI3Kdelta
[46] = molecular target: Proto-oncogene tyrosine-protein kinase receptor Ret (Homo sapiens, UniProt P07949); experiment: Inhibition of human recombinant Ret
[47] = molecular target: Rho-associated protein kinase 1 (Homo sapiens, UniProt Q13464); experiment: Inhibition of human recombinant ROCK1
[48] = molecular target: Rho-associated protein kinase 2 (Homo sapiens, UniProt O75116); experiment: Inhibition of human recombinant ROCK2
[49] = molecular target: Tyrosine-protein kinase SYK (Homo sapiens, UniProt P43405); experiment: Inhibition of human recombinant Syk
[50] = molecular target: Tyrosine-protein kinase ZAP-70 (Homo sapiens, UniProt P43403); experiment: Inhibition of human recombinant ZAP70
cells [51] = conditions: Homo sapiens, Jurkat
Splenocyte = experiment: cells; conditions: Mus musculus, BALB/c
cells [52] = conditions: Homo sapiens, Splenocyte
cells [53] = conditions: Mus musculus, CBA, Bone marrow cell

Chain of Mitogen-activated protein kinase 10 (P53779 whole entry): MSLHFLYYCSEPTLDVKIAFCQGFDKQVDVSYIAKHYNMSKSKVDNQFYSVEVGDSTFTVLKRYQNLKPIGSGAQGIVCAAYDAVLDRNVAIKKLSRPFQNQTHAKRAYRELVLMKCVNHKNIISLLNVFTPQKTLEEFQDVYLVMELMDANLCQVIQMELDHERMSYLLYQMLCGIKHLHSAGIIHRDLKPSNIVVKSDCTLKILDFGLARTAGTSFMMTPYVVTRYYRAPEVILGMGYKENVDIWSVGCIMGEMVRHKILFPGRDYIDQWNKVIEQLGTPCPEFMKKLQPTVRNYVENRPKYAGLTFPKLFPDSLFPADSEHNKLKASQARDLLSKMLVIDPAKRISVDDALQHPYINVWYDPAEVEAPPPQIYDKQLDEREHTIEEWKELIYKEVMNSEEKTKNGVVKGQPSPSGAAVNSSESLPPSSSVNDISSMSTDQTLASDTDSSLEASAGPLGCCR
Chain of Tyrosine-protein kinase ABL1 (P00519 whole entry): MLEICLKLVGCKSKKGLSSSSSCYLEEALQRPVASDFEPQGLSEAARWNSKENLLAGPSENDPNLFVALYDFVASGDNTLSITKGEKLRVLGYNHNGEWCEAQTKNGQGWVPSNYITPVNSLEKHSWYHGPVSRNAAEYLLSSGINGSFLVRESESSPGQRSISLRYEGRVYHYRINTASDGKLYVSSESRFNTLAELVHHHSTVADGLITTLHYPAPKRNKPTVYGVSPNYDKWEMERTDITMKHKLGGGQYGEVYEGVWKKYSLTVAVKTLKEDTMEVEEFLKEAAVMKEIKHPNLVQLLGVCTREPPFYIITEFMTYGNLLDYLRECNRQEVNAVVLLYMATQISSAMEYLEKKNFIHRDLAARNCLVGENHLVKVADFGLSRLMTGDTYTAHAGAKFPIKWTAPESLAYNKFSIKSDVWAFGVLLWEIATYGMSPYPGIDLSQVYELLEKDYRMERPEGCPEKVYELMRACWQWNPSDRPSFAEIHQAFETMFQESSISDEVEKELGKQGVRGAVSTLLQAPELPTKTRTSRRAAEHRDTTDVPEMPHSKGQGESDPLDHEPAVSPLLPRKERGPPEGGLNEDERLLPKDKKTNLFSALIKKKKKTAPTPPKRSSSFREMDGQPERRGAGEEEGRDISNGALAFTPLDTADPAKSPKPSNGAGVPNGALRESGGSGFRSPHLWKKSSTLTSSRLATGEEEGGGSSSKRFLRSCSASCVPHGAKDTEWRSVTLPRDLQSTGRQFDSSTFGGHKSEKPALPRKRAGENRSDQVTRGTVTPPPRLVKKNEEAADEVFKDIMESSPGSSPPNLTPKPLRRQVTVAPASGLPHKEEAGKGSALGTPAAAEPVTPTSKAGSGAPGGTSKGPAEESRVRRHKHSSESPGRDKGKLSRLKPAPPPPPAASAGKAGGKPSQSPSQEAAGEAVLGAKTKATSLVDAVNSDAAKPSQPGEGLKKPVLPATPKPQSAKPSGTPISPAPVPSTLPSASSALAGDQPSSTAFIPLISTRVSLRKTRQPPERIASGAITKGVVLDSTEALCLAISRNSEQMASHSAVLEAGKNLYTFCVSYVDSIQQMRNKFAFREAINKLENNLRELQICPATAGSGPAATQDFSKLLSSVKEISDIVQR
Chain of Phosphatidylinositol 4,5-bisphosphate 3-kinase catalytic subunit beta isoform (P42338 whole entry, canonical isoform): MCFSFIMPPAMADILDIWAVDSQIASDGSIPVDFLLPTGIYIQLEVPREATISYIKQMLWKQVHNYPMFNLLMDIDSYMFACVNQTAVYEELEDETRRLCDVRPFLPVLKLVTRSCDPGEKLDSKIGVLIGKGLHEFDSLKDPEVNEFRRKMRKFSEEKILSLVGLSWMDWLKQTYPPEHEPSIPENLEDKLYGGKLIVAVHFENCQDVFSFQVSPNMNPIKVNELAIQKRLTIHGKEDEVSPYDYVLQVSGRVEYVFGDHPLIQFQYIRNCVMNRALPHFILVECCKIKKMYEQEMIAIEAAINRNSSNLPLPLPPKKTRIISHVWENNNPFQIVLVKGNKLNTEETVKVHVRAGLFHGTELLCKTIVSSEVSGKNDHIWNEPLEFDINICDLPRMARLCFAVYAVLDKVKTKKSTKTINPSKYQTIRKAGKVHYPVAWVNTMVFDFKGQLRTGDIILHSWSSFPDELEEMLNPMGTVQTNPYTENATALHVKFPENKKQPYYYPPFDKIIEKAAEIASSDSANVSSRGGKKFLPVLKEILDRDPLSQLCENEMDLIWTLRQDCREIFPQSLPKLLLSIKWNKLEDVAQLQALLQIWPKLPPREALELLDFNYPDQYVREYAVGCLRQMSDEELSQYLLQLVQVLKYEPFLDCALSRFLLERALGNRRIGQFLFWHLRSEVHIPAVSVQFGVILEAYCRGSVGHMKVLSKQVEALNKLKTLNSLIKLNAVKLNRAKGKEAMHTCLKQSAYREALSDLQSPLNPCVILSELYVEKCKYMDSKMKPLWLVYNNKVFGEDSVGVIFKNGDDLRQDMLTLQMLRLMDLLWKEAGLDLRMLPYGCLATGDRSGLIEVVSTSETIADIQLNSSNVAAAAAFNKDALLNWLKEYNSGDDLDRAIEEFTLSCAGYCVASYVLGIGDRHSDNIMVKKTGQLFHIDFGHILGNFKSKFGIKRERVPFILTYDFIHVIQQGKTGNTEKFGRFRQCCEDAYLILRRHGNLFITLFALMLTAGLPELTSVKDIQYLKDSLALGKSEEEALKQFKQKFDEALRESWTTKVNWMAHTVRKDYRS
Chain of Hepatocyte growth factor receptor (P08581 whole entry): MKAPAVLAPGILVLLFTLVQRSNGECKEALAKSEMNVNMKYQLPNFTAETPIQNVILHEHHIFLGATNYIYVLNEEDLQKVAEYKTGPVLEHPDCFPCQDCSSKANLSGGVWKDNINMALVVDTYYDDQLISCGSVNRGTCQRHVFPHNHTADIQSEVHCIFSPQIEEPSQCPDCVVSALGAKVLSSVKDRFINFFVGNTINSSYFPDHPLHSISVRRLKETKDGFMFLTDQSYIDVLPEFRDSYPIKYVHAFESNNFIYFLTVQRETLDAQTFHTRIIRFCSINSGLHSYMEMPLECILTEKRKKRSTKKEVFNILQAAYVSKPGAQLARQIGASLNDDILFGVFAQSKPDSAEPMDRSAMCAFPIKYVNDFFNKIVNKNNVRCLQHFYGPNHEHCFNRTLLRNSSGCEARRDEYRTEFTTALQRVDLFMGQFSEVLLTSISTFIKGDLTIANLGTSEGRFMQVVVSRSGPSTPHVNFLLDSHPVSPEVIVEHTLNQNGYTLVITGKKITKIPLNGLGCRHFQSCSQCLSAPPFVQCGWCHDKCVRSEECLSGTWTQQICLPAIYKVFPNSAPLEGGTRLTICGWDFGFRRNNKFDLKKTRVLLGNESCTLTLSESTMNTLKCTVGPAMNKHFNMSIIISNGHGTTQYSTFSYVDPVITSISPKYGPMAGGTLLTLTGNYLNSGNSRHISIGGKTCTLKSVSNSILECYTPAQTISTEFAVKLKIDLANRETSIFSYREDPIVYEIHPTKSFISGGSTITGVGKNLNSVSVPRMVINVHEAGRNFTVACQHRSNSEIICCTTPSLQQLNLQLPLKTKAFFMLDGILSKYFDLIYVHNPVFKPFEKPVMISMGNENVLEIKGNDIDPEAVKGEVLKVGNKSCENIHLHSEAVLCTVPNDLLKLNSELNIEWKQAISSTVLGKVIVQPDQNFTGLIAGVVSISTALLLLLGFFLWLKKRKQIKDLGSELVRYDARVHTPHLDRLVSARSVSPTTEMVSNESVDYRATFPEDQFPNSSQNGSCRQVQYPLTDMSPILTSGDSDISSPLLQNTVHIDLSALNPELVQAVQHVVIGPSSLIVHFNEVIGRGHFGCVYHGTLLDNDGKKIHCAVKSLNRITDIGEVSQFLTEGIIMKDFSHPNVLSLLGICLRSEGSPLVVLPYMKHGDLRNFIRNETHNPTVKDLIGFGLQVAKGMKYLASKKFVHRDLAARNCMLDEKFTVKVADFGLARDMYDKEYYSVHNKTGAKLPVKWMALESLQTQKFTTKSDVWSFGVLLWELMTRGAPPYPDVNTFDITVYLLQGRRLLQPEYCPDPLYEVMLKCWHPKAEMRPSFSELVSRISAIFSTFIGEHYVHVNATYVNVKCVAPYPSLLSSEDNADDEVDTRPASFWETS
Chain of RAC-alpha serine/threonine-protein kinase (P31749 whole entry): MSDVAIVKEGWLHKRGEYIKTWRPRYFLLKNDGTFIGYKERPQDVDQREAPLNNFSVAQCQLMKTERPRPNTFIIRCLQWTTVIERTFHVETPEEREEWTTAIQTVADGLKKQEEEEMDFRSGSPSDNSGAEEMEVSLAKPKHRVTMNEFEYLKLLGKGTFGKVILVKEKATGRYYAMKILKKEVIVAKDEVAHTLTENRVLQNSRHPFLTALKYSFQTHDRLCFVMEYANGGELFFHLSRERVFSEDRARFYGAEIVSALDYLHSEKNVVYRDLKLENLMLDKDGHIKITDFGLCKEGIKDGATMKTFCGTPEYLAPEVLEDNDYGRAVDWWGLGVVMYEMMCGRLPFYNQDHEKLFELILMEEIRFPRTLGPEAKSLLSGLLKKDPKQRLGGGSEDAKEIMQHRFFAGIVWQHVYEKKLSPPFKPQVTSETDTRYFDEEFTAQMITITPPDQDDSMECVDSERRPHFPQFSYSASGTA
Chain of Mitogen-activated protein kinase 14 (Q16539 whole entry): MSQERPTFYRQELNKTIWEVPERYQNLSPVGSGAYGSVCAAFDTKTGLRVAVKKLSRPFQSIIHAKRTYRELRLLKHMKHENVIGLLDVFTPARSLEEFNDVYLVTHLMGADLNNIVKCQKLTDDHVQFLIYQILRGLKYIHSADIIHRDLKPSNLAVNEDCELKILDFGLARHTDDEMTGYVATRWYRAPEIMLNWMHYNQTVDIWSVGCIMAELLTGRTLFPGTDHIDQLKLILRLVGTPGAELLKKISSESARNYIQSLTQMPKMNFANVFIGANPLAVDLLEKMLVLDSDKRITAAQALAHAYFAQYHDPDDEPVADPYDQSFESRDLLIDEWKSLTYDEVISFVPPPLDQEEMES

Q: What does the source list for `CN1CCN(c2nc(C3=C(c4c[nH]c5ccccc45)C(=O)NC3=O)c3ccccc3n2)CC1` [SOTRASTAURIN]?
A: IC50 [1]: 0.0013 µM; IC50 [2]: 0.0062 µM; IC50 [3]: 0.0061 µM; IC50 [4]: 0.001 µM; pKa [5]: 7.4; Activity (Rattus norvegicus [6]): Active; Activity (Rattus norvegicus [7]): Active; Activity (Cynomolgus monkey): Active; IC50 [8]: 5.4 µM; AUC(0-inf) [9]: 1630 ng·h/mL; half-life [10]: 3.2 h; clearance [11]: 51.2 mL/min/kg; Vd [12]: 6.5 L/kg; Tmax [13]: 0.5 h; Cmax [14]: 622 ng/mL; AUC(0-inf) [15]: 2210 ng·h/mL; bioavailability [16]: 34%; IC50 [17]: 0.87 µM; IC50 [18]: 1.5 µM; IC50 [19]: 2.3 µM; IC50 [20]: 3.3 µM; IC50 [21]: 3.4 µM; IC50 [22]: 3.9 µM; IC50 [23]: 4.6 µM; IC50 [24]: 5.5 µM; IC50 [25]: 7.3 µM; IC50 (Focal adhesion kinase 1): 8.3 µM; IC50 [26]: 9.1 µM; IC50 [27]: > 10 µM; IC50 [28]: > 10 µM; IC50 [29]: > 10 µM; IC50 (Ephrin type-B receptor 4): > 10 µM; IC50 [30]: > 10 µM; IC50 [31]: > 10 µM; IC50 [32]: > 10 µM; IC50 [33]: > 10 µM; IC50 [34]: > 10 µM; IC50 [35]: > 10 µM; IC50 [36]: > 10 µM; IC50 [37]: > 10 µM; IC50 [38]: > 10 µM; IC50 [39]: > 10 µM; IC50 [40]: > 10 µM; IC50 [41]: > 10 µM; IC50 [42]: > 10 µM; IC50 [43]: > 10 µM; IC50 [44]: > 10 µM; IC50 [45]: > 10 µM; IC50 [46]: > 10 µM; IC50 [47]: > 10 µM; IC50 [48]: > 10 µM; IC50 [49]: > 10 µM; IC50 [50]: > 10 µM; IC50 (cells [51]): 0.054 µM; IC50 (Splenocyte): 0.128 µM; IC50 (cells [52]): 0.034 µM; IC50 (cells [53]): 3.7 µM

— ChEMBL document CHEMBL1156112, “Discovery of 3-(1H-indol-3-yl)-4-[2-(4-methylpiperazin-1-yl)quinazolin-4-yl]pyrrole-2,5-dione (AEB071), a potent and selective inhibitor of protein kinase C isotypes” (J Med Chem, 2009)
